# Numbering of substitutions follows the chain as printed.
# Experiments:
# Conditions in all cases: stereoisomer not certain
# OR2W3 (Homo sapiens) = target: T1, OR2W3 (Homo sapiens) (UniProt Q7Z3T1)
# T1 sequence (whole entry): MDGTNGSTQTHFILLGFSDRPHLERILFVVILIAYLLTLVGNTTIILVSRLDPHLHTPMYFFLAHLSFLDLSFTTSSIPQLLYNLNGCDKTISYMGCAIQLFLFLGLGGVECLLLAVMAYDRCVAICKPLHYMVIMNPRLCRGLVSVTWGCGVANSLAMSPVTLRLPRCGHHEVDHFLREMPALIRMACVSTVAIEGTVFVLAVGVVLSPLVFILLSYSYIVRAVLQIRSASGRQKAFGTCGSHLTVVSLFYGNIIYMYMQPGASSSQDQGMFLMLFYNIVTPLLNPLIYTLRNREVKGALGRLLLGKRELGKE
# Procedure, shortened: (§1)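 Each receptor–molecule pair is labelled responsive or non-responsive (inactive) according to whether the original authors judged the measured signal statistically different from baseline. The data were taken from the main text and supplementary material of published papers and checked for typos and inconsistencies. Assay methods differed by source, with transient luciferase assays in mammalian cell lines being common.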
# OR2W5P (Homo sapiens) = target: T2, OR2W5P (Homo sapiens) (UniProt A6NFC9)
# T2 sequence (whole entry): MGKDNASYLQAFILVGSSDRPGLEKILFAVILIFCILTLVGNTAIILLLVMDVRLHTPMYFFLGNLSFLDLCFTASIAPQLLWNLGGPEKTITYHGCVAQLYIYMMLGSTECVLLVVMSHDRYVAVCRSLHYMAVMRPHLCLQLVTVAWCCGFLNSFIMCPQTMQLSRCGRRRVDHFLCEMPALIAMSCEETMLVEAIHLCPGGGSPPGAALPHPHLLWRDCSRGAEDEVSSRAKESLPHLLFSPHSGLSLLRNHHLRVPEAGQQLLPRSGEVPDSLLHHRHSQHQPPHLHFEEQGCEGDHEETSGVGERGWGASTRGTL
# Procedure, shortened: as §1
# OR2Y1 (Homo sapiens) = target: T3, OR2Y1 (Homo sapiens) (UniProt Q8NGV0)
# T3 sequence (whole entry): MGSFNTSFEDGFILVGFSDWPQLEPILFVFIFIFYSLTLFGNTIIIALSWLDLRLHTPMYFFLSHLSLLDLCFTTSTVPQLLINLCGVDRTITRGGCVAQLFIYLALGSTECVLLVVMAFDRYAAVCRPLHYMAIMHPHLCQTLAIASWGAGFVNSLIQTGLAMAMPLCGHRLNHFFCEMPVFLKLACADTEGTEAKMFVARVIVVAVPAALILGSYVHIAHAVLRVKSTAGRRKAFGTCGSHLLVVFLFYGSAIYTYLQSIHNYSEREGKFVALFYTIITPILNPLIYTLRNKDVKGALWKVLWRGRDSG
# Procedure, shortened: as §1
# OR2Y1 = test system: T4, OR2Y1
# T4 sequence (whole entry): T3 sequence (whole entry) with V200L
# Procedure, shortened: as §1
# OR2Z1 (Homo sapiens) = target: T5, OR2Z1 (Homo sapiens) (UniProt Q8NG97)
# T5 sequence (whole entry): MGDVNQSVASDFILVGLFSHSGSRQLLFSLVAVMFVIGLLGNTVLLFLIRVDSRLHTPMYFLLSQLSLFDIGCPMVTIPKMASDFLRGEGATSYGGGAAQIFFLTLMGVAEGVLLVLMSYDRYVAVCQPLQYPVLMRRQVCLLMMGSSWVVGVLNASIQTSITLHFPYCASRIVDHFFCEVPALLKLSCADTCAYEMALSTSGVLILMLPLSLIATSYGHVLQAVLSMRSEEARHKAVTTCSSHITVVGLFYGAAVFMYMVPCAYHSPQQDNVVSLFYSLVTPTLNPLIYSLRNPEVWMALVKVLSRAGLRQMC
# Procedure, shortened: as §1
# OR3A1 (Homo sapiens) = target: T6, OR3A1 (Homo sapiens) (UniProt P47881)
# T6 sequence (whole entry): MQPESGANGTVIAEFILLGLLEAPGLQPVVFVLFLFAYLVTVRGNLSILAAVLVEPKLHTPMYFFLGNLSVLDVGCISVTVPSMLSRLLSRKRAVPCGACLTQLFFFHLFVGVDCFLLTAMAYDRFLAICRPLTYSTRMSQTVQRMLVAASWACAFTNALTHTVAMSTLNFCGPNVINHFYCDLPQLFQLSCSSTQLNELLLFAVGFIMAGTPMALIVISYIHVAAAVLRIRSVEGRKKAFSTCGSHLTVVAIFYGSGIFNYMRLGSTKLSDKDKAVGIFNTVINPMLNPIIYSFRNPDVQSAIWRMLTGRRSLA
# Procedure, shortened: as §1
# OR3A1 = test system: T7, OR3A1
# T7 sequence (whole entry): T6 sequence (whole entry) with R125Q
# Procedure, shortened: as §1
# OR3A2 (Homo sapiens) = target: T8, OR3A2 (Homo sapiens) (UniProt P47893)
# T8 sequence (whole entry): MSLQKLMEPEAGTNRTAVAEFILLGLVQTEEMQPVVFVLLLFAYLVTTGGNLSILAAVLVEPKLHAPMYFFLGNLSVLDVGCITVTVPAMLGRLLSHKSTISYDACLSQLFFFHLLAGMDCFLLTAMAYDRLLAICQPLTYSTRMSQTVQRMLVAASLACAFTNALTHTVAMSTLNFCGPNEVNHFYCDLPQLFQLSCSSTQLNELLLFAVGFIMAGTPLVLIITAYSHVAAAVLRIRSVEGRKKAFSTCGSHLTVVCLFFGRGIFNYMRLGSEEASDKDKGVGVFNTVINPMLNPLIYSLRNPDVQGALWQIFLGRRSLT
# Procedure, shortened: as §1
# OR3A2 R317K = test system: T9, OR3A2 R317K
# T9 sequence (whole entry): T8 sequence (whole entry) with R317K
# Procedure, shortened: as §1
# OR3A3 (Homo sapiens) = target: T10, OR3A3 (Homo sapiens) (UniProt P47888)
# T10 sequence (whole entry): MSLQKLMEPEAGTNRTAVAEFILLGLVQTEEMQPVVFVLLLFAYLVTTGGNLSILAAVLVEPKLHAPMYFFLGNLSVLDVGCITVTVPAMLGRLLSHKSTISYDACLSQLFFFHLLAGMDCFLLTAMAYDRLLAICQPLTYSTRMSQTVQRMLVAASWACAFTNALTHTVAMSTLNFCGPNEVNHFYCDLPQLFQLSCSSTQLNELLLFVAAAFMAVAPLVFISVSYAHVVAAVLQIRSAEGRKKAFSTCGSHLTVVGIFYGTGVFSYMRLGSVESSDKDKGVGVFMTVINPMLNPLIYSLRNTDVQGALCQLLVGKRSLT
# Procedure, shortened: as §1
# 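Further: active if original authors judged signal statistically different from baseline.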
structure (smiles),measurement,setting,value
CCCCCCC=CCCC=O,odorant receptor agonist call,OR2W3 (Homo sapiens),inactive
same,odorant receptor agonist call,OR2W5P (Homo sapiens),inactive
same,odorant receptor agonist call,OR2Y1 (Homo sapiens),inactive
same,odorant receptor agonist call,OR2Y1,inactive
same,odorant receptor agonist call,OR2Z1 (Homo sapiens),inactive
same,odorant receptor agonist call,OR3A1 (Homo sapiens),inactive
same,odorant receptor agonist call,OR3A1,inactive
same,odorant receptor agonist call,OR3A2 (Homo sapiens),inactive
same,odorant receptor agonist call,OR3A2 R317K,inactive
same,odorant receptor agonist call,OR3A3 (Homo sapiens),inactive
CCCCCC(=O)C(C)C(C)=O (centres undefined),odorant receptor agonist call,OR2W3 (Homo sapiens),inactive
same,odorant receptor agonist call,OR2W5P (Homo sapiens),inactive
same,odorant receptor agonist call,OR2Y1 (Homo sapiens),inactive
same,odorant receptor agonist call,OR2Z1 (Homo sapiens),inactive
same,odorant receptor agonist call,OR3A1 (Homo sapiens),inactive
same,odorant receptor agonist call,OR3A2 (Homo sapiens),inactive
same,odorant receptor agonist call,OR3A3 (Homo sapiens),inactive
COc1ccc(COC=O)cc1,odorant receptor agonist call,OR3A1 (Homo sapiens),inactive
CCCCCCCC(=O)OCCCCCC,odorant receptor agonist call,OR3A1 (Homo sapiens),inactive
CC(=O)c1c(C)c([N+](=O)[O-])c(C(C)(C)C)c([N+](=O)[O-])c1C,odorant receptor agonist call,OR2W3 (Homo sapiens),inactive
same,odorant receptor agonist call,OR2Y1 (Homo sapiens),inactive
same,odorant receptor agonist call,OR2Z1 (Homo sapiens),inactive
same,odorant receptor agonist call,OR3A1 (Homo sapiens),inactive
same,odorant receptor agonist call,OR3A2 (Homo sapiens),inactive
same,odorant receptor agonist call,OR3A3 (Homo sapiens),inactive
COc1ccc(CC(C)C=O)cc1 (centres undefined),odorant receptor agonist call,OR3A1 (Homo sapiens),active
CC(C=O)Cc1ccc(C(C)(C)C)cc1 (centres undefined),odorant receptor agonist call,OR2W3 (Homo sapiens),inactive
same,odorant receptor agonist call,OR3A1 (Homo sapiens),active
O=CCCc1ccccc1,odorant receptor agonist call,OR3A1 (Homo sapiens),inactive
CC(CC=O)CCc1ccccc1 (centres undefined),odorant receptor agonist call,OR3A1 (Homo sapiens),active
CC1=CC(=O)CC(C(C)C)C1 (centres undefined),odorant receptor agonist call,OR3A1 (Homo sapiens),active
Cc1cnc(C)c(C)n1,odorant receptor agonist call,OR2W3 (Homo sapiens),inactive
same,odorant receptor agonist call,OR2W5P (Homo sapiens),inactive
same,odorant receptor agonist call,OR2Y1 (Homo sapiens),inactive
same,odorant receptor agonist call,OR2Y1,inactive
same,odorant receptor agonist call,OR2Z1 (Homo sapiens),inactive
same,odorant receptor agonist call,OR3A1 (Homo sapiens),inactive
same,odorant receptor agonist call,OR3A1,inactive
same,odorant receptor agonist call,OR3A2 (Homo sapiens),inactive
same,odorant receptor agonist call,OR3A2 R317K,inactive
same,odorant receptor agonist call,OR3A3 (Homo sapiens),inactive
CC1=NC(C)C(C)S1 (centres undefined),odorant receptor agonist call,OR2W3 (Homo sapiens),inactive
same,odorant receptor agonist call,OR2W5P (Homo sapiens),inactive
same,odorant receptor agonist call,OR2Y1 (Homo sapiens),inactive
same,odorant receptor agonist call,OR2Y1,inactive
same,odorant receptor agonist call,OR2Z1 (Homo sapiens),inactive
same,odorant receptor agonist call,OR3A1 (Homo sapiens),inactive
same,odorant receptor agonist call,OR3A1,inactive
same,odorant receptor agonist call,OR3A2 (Homo sapiens),inactive
same,odorant receptor agonist call,OR3A2 R317K,inactive
same,odorant receptor agonist call,OR3A3 (Homo sapiens),inactive
CC(=O)OCc1ccc2c(c1)OCO2,odorant receptor agonist call,OR3A1 (Homo sapiens),inactive
CC(C)CC=O,odorant receptor agonist call,OR3A1 (Homo sapiens),inactive
CCCCCCCCCC(C)C=O (centres undefined),odorant receptor agonist call,OR3A1 (Homo sapiens),inactive
CCCCCCCCCCCCCC(=O)O,odorant receptor agonist call,OR2W3 (Homo sapiens),inactive
CC(CO)CS (centres undefined),odorant receptor agonist call,OR2W3 (Homo sapiens),inactive
same,odorant receptor agonist call,OR2W5P (Homo sapiens),inactive
same,odorant receptor agonist call,OR2Y1 (Homo sapiens),inactive
same,odorant receptor agonist call,OR2Z1 (Homo sapiens),inactive
same,odorant receptor agonist call,OR3A1 (Homo sapiens),inactive
same,odorant receptor agonist call,OR3A2 (Homo sapiens),inactive
same,odorant receptor agonist call,OR3A3 (Homo sapiens),inactive
CCC1OC(C)=C(O)C1=O (centres undefined),odorant receptor agonist call,OR2W3 (Homo sapiens),inactive
same,odorant receptor agonist call,OR2W5P (Homo sapiens),inactive
same,odorant receptor agonist call,OR2Y1 (Homo sapiens),inactive
same,odorant receptor agonist call,OR2Y1,inactive
same,odorant receptor agonist call,OR2Z1 (Homo sapiens),inactive
same,odorant receptor agonist call,OR3A1 (Homo sapiens),inactive
same,odorant receptor agonist call,OR3A1,inactive
same,odorant receptor agonist call,OR3A2 (Homo sapiens),inactive
same,odorant receptor agonist call,OR3A2 R317K,inactive
same,odorant receptor agonist call,OR3A3 (Homo sapiens),inactive
CCC(S)C(C)CO (centres undefined),odorant receptor agonist call,OR2W3 (Homo sapiens),inactive
same,odorant receptor agonist call,OR2W5P (Homo sapiens),inactive
same,odorant receptor agonist call,OR2Y1 (Homo sapiens),inactive
same,odorant receptor agonist call,OR2Z1 (Homo sapiens),inactive
same,odorant receptor agonist call,OR3A1 (Homo sapiens),inactive
same,odorant receptor agonist call,OR3A2 (Homo sapiens),inactive
same,odorant receptor agonist call,OR3A3 (Homo sapiens),inactive

# Reference: the M2OR odorant receptor database
